The source made the active and inactive calls. The rule behind the calls is not given here.
Key:
Mus musculus [1] = assay: Immunostimulatory activity in BALB/c mouse assessed as increase in granulocyte count in peripheral blood at 100 ug, ip after 24 hrs; format: functional, organism-based
Mus musculus [2] = assay: Immunostimulatory activity in BALB/c mouse assessed as decrease in lymphocyte count in peripheral blood at 100 ug, ip after 24 hrs; format: functional, organism-based
Mus musculus [3] = assay: Immunostimulatory activity in BALB/c mouse assessed as influx of macrophages into peritoneal cavity at 100 ug, ip after 24 hrs; format: functional, organism-based
Summary of the method: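 Female BALB/c mice (6–8 weeks) got one ip injection of sample. Peritoneal cavity cells were collected and percentages of macrophages, lymphocytes and mast cells scored. Values are the mean of three independent experiments ± SD.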

Mus musculus [4] = assay: Immunostimulatory activity in BALB/c mouse assessed as induction of peripheral blood monocyte phagocytosis at 100 ug, ip after 24 hrs; format: functional, organism-based
Summary of the method: (§1)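 Female BALB/c mice (6–8 weeks) were injected ip with oligosaccharide 24 h before the test. Heparinised (5 IU/mL) orbital plexus blood was incubated with synthetic HEMA microspheres. Two smears from two parallel samples were stained with Accustain. Monocytes and granulocytes holding three or more particles were scored positive. Mean ± SD; P <0.05.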

Mus musculus [5] = assay: Immunostimulatory activity in BALB/c mouse assessed as induction of peripheral blood granulocyte phagocytosis at 100 ug, ip after 24 hrs; format: functional, organism-based; summary of the method: as §1
Mus musculus [6] = assay: Immunostimulatory activity in BALB/c mouse assessed as induction of peritoneal macrophage phagocytosis at 100 ug, ip after 24 hrs; format: functional, organism-based
Summary of the method: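 Oligosaccharide was given ip to female BALB/c mice (6–8 weeks) 24 h before harvest. Peritoneal macrophages were isolated, diluted to 1×10⁷ in RPMI-1640 with 5% fetal calf serum, and incubated with HEMA microspheres. Smears were stained with Accustain, and phagocytosis was scored with differential counts; cells with three or more particles counted positive.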

Caco-2 = assay: Cytotoxicity against human Caco-2 cells assessed as effect on cell growth at 0.1 to 25 uM after 24 to 48 hrs by Hoechst 3342 staining-based imaging analysis; details: caco-2, 25 µM
Summary of the method: (§2)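 Human tumour lines (liver, colon, prostate, breast, lung) and resting normal diploid skin fibroblasts were grown per supplier guidance. 4×10³ cells/well attached for 24 h, then were exposed to increasing compound concentrations for 1 and 2 days. Cells were fixed in 4% paraformaldehyde, nuclei stained with Hoechst 3342, and counted by automated imaging from four pictures per well.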

HCT-116 = assay: Cytotoxicity against human HCT116 cells assessed as effect on cell growth at 0.1 to 25 uM after 24 to 48 hrs by Hoechst 3342 staining-based imaging analysis; details: hct-116, 25 µM; summary of the method: as §2
[7] = Cytotoxicity against human HuH7 cells assessed as effect on cell growth at 0.1 to 25 uM after 24 to 48 hrs by Hoechst 3342 staining-based imaging analysis; details: huh-7, 25 µM; summary of the method: as §2
[8] = Cytotoxicity against human NCI/ADR cells assessed as effect on cell growth at 0.1 to 25 uM after 24 to 48 hrs by Hoechst 3342 staining-based imaging analysis; summary of the method: as §2
PC-3 = assay: Cytotoxicity against human PC3 cells assessed as effect on cell growth at 0.1 to 25 uM after 24 to 48 hrs by Hoechst 3342 staining-based imaging analysis; details: pc-3, 25 µM; summary of the method: as §2
[9] = Cytotoxicity against human skin fibroblast assessed as effect on cell growth at 0.1 to 25 uM after 24 to 48 hrs by Hoechst 3342 staining-based imaging analysis; summary of the method: as §2
Mus musculus [10] = species: Mus musculus; assay: Immunostimulatory activity in BALB/c mouse splenocytes assessed as induction of IL2 production at 100 ug after 72 hrs; format: functional, organism-based; details: Splenocyte
Summary of the method: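 Spleen cells came from female BALB/c mice (6–8 weeks) injected ip with oligosaccharide; controls were PBS-injected mice. Cells were plated at 2×10⁶/mL in RPMI-1640 with 5% FCS, with Concanavalin A added to positive-control wells. After 72 h at 37 °C and 5% CO₂, supernatant IL-2 was measured with a Quantikine mouse IL-2 kit. Mean of three independent experiments ± SD.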

| Compound | Activity (Mus musculus [1]) | Activity (Mus musculus [2]) | Activity (Mus musculus [3]) | Activity (Mus musculus [4]) | Activity (Mus musculus [5]) | Activity (Mus musculus [6]) | Activity (Caco-2) | Activity (HCT-116) | Activity [7] | Activity [8] | Activity (PC-3) | Activity [9] | Activity (Mus musculus [10]) |
| --- | --- | --- | --- | --- | --- | --- | --- | --- | --- | --- | --- | --- | --- |
| OC[C@H]1O[C@@H](O[C@@H]2[C@@H](O)[C@H](O[C@@H]3[C@@H](O)[C@H](O[C@@H]4[C@@H](O)[C@H](O[C@@H]5[C@@H](O)[C@H](O)O[C@H](CO)[C@H]5O)O[C@H](CO)[C@H]4O)O[C@H](CO)[C@H]3O)O[C@H](CO)[C@H]2O)[C@H](O)[C@@H](O)[C@@H]1O | Active | Active | Active | Active | Active | Active | – | – | – | – | – | – | – |
| OC[C@H]1O[C@@H](O[C@@H]2[C@@H](O)[C@H](O[C@@H]3[C@@H](O)[C@H](O[C@@H]4[C@@H](O)[C@H](O[C@@H]5[C@@H](O)[C@H](O[C@H]6[C@H](O)[C@@H](CO)OC(O)[C@H]6O)O[C@H](CO)[C@H]5O)O[C@H](CO)[C@H]4O)O[C@H](CO)[C@H]3O)O[C@H](CO)[C@H]2O)[C@H](O)[C@@H](O)[C@@H]1O (some centres not stated) | Active | Active | Active | Active | Active | Active | Non-toxic | Non-toxic | Non-toxic | Non-toxic | Non-toxic | Non-toxic | – |
| OC[C@H]1O[C@@H](O[C@@H]2[C@@H](O)[C@H](O[C@@H]3[C@@H](O)[C@H](O[C@@H]4[C@@H](O)[C@H](O[C@@H]5[C@@H](O)[C@H](O[C@@H]6[C@@H](O)[C@H](O[C@@H]7[C@@H](O)[C@H](O)O[C@H](CO)[C@H]7O)O[C@H](CO)[C@H]6O)O[C@H](CO)[C@H]5O)O[C@H](CO)[C@H]4O)O[C@H](CO)[C@H]3O)O[C@H](CO)[C@H]2O)[C@H](O)[C@@H](O)[C@@H]1O | Active | Active | Active | Active | Active | Active | – | – | – | – | – | – | – |
| OC[C@H]1O[C@@H](O[C@@H]2[C@@H](O)[C@H](O[C@@H]3[C@@H](O)[C@H](O[C@@H]4[C@@H](O)[C@H](O[C@H]5[C@H](O)[C@@H](CO)OC(O)[C@H]5O)O[C@H](CO)[C@H]4O)O[C@H](CO)[C@H]3O)O[C@H](CO)[C@H]2O)[C@H](O)[C@@H](O)[C@@H]1O (some centres not stated) | Active | Active | Active | Active | Active | Active | Non-toxic | Non-toxic | Non-toxic | Non-toxic | Non-toxic | Non-toxic | Active |

— ChEMBL document CHEMBL1157669, “New oligo-beta-(1,3)-glucan derivatives as immunostimulating agents” (Bioorg Med Chem, 2010)
